Legend:
[1] = molecular target: Tyrosine-protein kinase Lck (Homo sapiens) (UniProt P06239); test: Inhibition of human recombinant LCK at 40 nM in presence of ATP by radiometric assay relative to control
[2] = molecular target: RAC-beta serine/threonine-protein kinase (Homo sapiens) (UniProt P31751); test: Inhibition of human recombinant AKT2 at 40 nM related to control ULK1
How it was run: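 Radiometric activity assays in a panel of 327 human recombinant kinases, each run in duplicate at one inhibitor concentration. Activity remaining is expressed as percent of vehicle control, and percent inhibition is calculated as 100% minus percent activity remaining.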

[3] = molecular target: T1, Serine/threonine-protein kinase Nek2 (Homo sapiens) (UniProt P51955); test: Inhibition of human recombinant NEK2 at 40 nM in presence of ATP by radiometric assay relative to control
T1 sequence (whole entry): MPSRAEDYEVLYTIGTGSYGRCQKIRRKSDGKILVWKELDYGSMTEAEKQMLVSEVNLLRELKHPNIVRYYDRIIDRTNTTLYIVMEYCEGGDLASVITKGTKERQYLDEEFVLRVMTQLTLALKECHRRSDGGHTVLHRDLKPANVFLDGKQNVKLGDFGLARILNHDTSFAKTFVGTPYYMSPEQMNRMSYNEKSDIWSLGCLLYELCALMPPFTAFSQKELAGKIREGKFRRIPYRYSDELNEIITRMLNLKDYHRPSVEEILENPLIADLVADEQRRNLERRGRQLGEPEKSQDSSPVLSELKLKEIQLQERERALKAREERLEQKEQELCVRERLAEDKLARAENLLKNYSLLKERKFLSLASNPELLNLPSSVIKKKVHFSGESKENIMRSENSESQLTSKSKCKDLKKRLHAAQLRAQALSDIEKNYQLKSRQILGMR

[4] = molecular target: Proto-oncogene tyrosine-protein kinase receptor Ret (Homo sapiens) (UniProt P07949); test: Inhibition of human recombinant RET at 40 nM in presence of ATP by radiometric assay relative to control
[5] = molecular target: T2, Tribbles homolog 2 (Homo sapiens) (UniProt Q92519); test: Inhibition of human recombinant Trb2 at 15 nM in presence of ATP by radiometric assay relative to control
T2 sequence (whole entry): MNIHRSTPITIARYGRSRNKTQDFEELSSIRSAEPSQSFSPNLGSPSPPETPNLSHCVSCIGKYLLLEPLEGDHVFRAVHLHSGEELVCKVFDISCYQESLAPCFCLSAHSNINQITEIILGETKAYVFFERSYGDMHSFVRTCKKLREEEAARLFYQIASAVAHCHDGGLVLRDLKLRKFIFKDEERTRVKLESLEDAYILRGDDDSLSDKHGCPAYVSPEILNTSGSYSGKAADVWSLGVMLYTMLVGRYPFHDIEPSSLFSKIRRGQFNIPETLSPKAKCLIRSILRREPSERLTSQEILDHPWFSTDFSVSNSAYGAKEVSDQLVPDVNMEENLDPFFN

[6] = molecular target: T3, Serine/threonine-protein kinase haspin (Homo sapiens) (UniProt Q8TF76); test: Inhibition of human recombinant Haspin at 15 nM in presence of ATP by radiometric assay relative to control
T3 sequence (whole entry): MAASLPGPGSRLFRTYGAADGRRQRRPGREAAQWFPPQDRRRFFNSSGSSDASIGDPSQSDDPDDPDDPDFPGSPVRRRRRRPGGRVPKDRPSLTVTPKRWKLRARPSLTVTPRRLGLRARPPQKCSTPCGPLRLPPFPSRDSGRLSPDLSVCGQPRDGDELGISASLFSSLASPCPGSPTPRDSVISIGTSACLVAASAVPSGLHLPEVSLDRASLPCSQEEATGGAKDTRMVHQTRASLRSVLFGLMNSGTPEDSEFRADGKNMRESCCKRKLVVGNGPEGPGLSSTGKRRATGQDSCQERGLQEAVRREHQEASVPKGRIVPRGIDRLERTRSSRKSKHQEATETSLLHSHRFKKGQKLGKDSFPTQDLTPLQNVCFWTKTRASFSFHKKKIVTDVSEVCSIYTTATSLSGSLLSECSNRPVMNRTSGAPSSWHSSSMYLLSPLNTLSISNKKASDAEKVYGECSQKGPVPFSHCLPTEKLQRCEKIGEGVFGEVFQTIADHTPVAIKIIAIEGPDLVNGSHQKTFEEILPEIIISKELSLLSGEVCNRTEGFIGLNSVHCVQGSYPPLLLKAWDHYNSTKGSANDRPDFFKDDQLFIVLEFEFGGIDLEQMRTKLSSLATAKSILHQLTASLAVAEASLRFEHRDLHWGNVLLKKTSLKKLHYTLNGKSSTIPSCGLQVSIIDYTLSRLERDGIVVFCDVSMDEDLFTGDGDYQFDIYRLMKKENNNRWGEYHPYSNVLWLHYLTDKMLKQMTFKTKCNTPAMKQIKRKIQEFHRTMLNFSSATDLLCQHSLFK

[7] = molecular target: Protein kinase C gamma type (Homo sapiens) (UniProt P05129); test: Inhibition of human recombinant PKCg at 15 nM related to control ULK1
[8] = molecular target: Mast/stem cell growth factor receptor Kit (Homo sapiens) (UniProt P10721); test: Inhibition of human recombinant KIT at 500 nM related to control ULK1
[9] = molecular target: Non-receptor tyrosine-protein kinase TYK2 (Homo sapiens) (UniProt P29597); test: Inhibition of human recombinant TYK2 at 500 nM in presence of ATP by radiometric assay relative to control
[10] = molecular target: Cyclin-dependent kinase 18 (Homo sapiens) (UniProt Q07002); test: Inhibition of human recombinant PCTAIRE3 at 500 nM in presence of ATP by radiometric assay relative to control
[11] = molecular target: T4, TGF-beta receptor type-1 (Homo sapiens) (UniProt P36897); test: Inhibition of human recombinant TGFbR1 at 500 nM in presence of ATP by radiometric assay relative to control
T4 sequence (whole entry): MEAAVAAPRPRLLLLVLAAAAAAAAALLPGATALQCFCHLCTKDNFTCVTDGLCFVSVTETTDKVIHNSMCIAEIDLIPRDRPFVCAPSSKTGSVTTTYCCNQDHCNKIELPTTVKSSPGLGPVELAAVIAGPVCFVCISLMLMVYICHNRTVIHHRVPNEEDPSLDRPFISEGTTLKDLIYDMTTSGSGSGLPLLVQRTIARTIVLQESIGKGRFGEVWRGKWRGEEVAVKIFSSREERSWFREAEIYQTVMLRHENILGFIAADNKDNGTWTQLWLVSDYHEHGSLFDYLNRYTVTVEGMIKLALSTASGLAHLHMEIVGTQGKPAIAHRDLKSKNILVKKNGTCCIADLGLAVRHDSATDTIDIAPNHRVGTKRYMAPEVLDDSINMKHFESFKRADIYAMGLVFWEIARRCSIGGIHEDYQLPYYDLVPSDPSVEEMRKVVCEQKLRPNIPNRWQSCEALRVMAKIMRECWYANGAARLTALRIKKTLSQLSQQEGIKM

[12] = molecular target: Mast/stem cell growth factor receptor Kit (Homo sapiens) (UniProt P10721); test: Inhibition of human recombinant KIT at 500 nM in presence of ATP by radiometric assay relative to control

Mast/stem cell growth factor receptor Kit (Homo sapiens), sequence (P10721 whole entry): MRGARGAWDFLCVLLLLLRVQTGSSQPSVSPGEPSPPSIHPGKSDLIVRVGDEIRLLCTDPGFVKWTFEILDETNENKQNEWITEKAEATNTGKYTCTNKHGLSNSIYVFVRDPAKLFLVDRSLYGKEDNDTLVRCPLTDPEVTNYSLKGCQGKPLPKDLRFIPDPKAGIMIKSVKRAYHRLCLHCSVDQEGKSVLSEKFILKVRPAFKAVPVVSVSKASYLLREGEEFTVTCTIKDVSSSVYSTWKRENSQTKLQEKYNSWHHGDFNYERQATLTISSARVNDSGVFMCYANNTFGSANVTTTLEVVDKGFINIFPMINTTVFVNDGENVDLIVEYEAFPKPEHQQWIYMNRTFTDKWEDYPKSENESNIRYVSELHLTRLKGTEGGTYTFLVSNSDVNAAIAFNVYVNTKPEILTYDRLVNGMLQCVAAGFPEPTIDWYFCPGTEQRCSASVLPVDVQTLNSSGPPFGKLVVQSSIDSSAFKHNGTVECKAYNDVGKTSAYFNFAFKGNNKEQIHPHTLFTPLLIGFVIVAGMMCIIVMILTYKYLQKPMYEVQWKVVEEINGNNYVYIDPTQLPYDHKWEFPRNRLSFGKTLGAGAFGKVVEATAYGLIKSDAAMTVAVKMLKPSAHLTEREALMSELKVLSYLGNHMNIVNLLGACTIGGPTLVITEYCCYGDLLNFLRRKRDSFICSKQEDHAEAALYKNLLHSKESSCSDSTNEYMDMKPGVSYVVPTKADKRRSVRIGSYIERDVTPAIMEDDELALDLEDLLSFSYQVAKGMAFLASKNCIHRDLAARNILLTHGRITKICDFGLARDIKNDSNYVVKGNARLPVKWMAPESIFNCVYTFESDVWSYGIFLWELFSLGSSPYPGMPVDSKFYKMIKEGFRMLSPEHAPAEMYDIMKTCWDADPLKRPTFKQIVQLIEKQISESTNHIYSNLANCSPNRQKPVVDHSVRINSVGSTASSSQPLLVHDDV
Non-receptor tyrosine-protein kinase TYK2 (Homo sapiens), sequence (P29597 whole entry): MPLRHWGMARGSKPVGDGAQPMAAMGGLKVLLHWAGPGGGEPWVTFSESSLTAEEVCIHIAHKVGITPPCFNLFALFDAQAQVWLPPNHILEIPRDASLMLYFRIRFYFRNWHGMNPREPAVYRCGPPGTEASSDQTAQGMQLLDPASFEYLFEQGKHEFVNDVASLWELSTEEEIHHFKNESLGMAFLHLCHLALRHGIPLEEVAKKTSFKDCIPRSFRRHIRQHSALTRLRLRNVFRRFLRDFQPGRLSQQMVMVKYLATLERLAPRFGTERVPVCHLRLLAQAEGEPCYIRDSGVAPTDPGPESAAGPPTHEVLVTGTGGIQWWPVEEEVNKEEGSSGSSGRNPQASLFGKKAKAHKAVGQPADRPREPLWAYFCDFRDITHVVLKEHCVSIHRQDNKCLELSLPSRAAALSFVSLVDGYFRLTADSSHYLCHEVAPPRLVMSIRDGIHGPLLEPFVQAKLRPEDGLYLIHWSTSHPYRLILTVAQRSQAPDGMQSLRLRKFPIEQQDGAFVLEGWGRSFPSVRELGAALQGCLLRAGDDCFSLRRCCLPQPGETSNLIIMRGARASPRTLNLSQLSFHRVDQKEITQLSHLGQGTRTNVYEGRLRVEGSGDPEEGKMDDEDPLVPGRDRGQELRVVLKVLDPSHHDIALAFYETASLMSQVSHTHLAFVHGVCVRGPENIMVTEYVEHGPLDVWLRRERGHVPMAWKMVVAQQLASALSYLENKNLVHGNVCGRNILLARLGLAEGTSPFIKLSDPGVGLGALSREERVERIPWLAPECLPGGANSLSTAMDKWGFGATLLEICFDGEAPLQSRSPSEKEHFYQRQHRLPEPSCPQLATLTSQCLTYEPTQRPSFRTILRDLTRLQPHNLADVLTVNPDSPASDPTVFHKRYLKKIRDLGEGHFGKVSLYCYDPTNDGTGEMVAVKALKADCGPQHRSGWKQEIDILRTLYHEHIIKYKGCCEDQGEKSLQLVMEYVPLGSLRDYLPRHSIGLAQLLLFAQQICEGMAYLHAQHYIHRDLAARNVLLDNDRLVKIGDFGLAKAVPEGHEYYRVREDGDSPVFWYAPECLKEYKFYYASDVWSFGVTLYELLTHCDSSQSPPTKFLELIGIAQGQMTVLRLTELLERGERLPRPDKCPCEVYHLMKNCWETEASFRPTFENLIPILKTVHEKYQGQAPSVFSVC
Tyrosine-protein kinase Lck (Homo sapiens), sequence (P06239 2-509 limits assumed): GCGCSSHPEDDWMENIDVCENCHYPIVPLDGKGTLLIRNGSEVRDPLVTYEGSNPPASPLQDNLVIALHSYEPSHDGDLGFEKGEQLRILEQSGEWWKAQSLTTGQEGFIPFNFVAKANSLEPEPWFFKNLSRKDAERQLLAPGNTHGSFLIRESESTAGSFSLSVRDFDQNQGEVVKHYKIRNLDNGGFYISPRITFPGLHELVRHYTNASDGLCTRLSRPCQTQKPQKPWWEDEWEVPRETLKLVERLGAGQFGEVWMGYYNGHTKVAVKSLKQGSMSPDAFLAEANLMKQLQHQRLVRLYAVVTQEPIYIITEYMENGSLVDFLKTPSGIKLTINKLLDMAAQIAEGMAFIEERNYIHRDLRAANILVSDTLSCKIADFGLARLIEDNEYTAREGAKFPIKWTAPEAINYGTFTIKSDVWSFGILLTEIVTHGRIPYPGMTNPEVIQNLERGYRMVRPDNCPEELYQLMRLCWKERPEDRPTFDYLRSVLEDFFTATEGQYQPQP
Cyclin-dependent kinase 18 (Homo sapiens), sequence (Q07002 whole entry): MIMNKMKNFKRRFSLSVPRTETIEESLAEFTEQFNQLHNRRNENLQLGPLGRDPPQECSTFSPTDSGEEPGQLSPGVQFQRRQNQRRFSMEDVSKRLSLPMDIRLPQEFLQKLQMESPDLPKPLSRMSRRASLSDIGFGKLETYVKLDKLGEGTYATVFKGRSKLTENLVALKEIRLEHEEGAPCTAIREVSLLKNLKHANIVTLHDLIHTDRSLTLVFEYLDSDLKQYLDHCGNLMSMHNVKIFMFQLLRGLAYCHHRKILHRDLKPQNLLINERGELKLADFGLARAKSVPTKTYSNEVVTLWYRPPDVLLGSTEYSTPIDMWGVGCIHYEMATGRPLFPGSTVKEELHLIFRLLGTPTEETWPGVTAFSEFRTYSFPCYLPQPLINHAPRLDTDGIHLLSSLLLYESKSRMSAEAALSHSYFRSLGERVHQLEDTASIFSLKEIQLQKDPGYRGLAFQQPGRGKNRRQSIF
RAC-beta serine/threonine-protein kinase (Homo sapiens), sequence (P31751 whole entry): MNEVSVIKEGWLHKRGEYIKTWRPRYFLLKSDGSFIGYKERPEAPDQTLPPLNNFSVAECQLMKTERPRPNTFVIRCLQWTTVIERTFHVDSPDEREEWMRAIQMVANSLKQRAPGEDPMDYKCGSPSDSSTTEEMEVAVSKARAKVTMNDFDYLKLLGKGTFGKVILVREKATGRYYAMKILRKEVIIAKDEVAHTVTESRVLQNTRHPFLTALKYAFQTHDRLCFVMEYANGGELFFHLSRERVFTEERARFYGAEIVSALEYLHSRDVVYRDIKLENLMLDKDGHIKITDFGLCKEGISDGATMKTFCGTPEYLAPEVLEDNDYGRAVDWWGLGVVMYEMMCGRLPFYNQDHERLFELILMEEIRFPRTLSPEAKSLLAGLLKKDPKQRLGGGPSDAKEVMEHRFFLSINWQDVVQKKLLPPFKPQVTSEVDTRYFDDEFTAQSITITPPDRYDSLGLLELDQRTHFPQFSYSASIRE

For O=C(N[C@@H](C1CC1)C(F)(F)F)c1cc(-c2cnn3cc(-c4ccc(F)cc4)cnc23)cs1, the inhibition [1] was 0%, the fold change (FC) [2] was 0.14 and the inhibition [3] was 0%. It also gave an inhibition [4] of 0%.
For CC(C)[C@H](NC(=O)c1cc(-c2cnn3cc(-c4ccc(OCCN5CCCCC5)cc4)cnc23)cs1)C(F)(F)F, the inhibition [5] was 36%, the inhibition [6] was 0% and the fold change (FC) [7] was 0.
CNC(=O)c1ccccc1Oc1nc(Nc2cc(OC)c(OC)c(OC)c2)ncc1Br showed a fold change (FC) [8] of 0.01, an inhibition [9] of 78% and an inhibition [10] of 20%. For the same compound, the inhibition [11] was 0% and the inhibition [12] was 1%.

Source: ChEMBL document CHEMBL5653631, “A Potent and Selective ULK1 Inhibitor Suppresses Autophagy and Sensitizes Cancer Cells to Nutrient Stress” (iScience, 2018)
